Data set [1] is described as follows: Antileukemic activity against acute myeloid leukemia cell assessed as cell death. The following applies: read-out: LD50 (the source's name). The class given is functional. In a few lines: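 Primary AML cells from consenting volunteer donors (one million cells) were cultured in serum-free medium. They were exposed for 24 h, with or without analog, in a dose-response series over 2.5–20 range. Cells were PBS-washed, stained with Annexin-V/7-AAD in HEPES pH 7.4 binding buffer for 15 min in the dark at ambient temperature, then run on a flow cytometer. Viability (Annexin V−/7-AAD−) was normalized to untreated controls, and LD₅₀ was calculated from this series.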

The nature of data set [2]: Antileukemic activity against acute myeloid leukemia cell assessed as cell death at 10 uM. The class given is functional. The procedure, abridged: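 Probe screen: one million donor-derived primary AML cells in serum-free medium were incubated 24 h with or without analog at a single probe concentration. Cells were PBS-washed, then stained with Annexin-V and 7-AAD in HEPES/NaCl/CaCl₂ buffer pH 7.4 for 15 min, dark, ambient temperature. Flow cytometry followed immediately. Annexin V−/7-AAD− cells were scored viable, normalized to untreated specimens.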

Data set [3] in a line: Aqueous solubility of the compound. The class given is physicochemical. The following applies: buffer.

On to `C=C1C(=O)O[C@@H]2C3O[C@]3(C)CC/C=C(\C)CC[C@@H]12` (some centres not stated), for which the CC50 in data set [1] came to 1400 nM. Moreover, the Activity in data set [2] stood at 84%. The compound also gave a solubility in data set [3] of 0.169 uM/ml.

For `CCCN(C)C[C@@H]1C(=O)O[C@H]2[C@H]1CC/C(C)=C\CC[C@@]1(C)O[C@@H]21.O=C(O)/C=C/C(=O)O`, the CC50 in data set [1] was 3200 nM. Also, in data set [2], the Activity worked out at 95%. Turning to `C/C1=C/CC[C@@]2(C)O[C@H]2[C@H]2OC(=O)[C@@H](CN3CCOCC3)[C@@H]2CC1.O=C(O)/C=C/C(=O)O`, the CC50 in data set [1] turned out to be 14000 nM. In addition, in data set [2], the Activity came out at 20%. Take `C/C1=C/CC[C@@]2(C)O[C@H]2[C@H]2OC(=O)[C@@H](CNN(C)C)[C@@H]2CC1.O=C(O)/C=C/C(=O)O`: in data set [2], the Activity turned out to be 0%. Consider `C/C1=C/CC[C@@]2(C)O[C@H]2[C@H]2OC(=O)[C@@H](CNCCCN)[C@@H]2CC1.O=C(O)/C=C/C(=O)O`, for which the Activity in data set [2] was 0%. As to `C/C1=C/CC[C@@]2(C)O[C@H]2[C@H]2OC(=O)[C@@H](CNNC(C)(C)C)[C@@H]2CC1.O=C(O)/C=C/C(=O)O`, the Activity in data set [2] was 0%. As to `C/C1=C/CC[C@@]2(C)O[C@H]2[C@H]2OC(=O)[C@@H](CNC3CC3)[C@@H]2CC1.O=C(O)/C=C/C(=O)O`, the Activity in data set [2] is listed as 6%. As for `CCN(C)C[C@@H]1C(=O)O[C@H]2[C@H]1CC/C(C)=C\CC[C@@]1(C)O[C@@H]21.O=C(O)/C=C/C(=O)O`, in data set [1], the CC50 was determined as 2500 nM. In addition, the Activity in data set [2] is on record as 80%. Turning to `C/C1=C/CC[C@@]2(C)O[C@H]2[C@H]2OC(=O)[C@@H](CN(C)C(C)C)[C@@H]2CC1.O=C(O)/C=C/C(=O)O`, the Activity in data set [2] was 78%. In the case of `C/C1=C/CC[C@@]2(C)O[C@H]2[C@H]2OC(=O)[C@@H](CNCCN)[C@@H]2CC1.O=C(O)/C=C/C(=O)O`, the Activity in data set [2] worked out at 0%. For `CCCCCN(C)C[C@@H]1C(=O)O[C@H]2[C@H]1CC/C(C)=C\CC[C@@]1(C)O[C@@H]21.O=C(O)/C=C/C(=O)O`, the CC50 in data set [1] was 4600 nM. For the same compound, in data set [2], the Activity came to 46%. Regarding `C/C1=C/CC[C@@]2(C)O[C@H]2[C@H]2OC(=O)[C@@H](CN(C)CCO)[C@@H]2CC1.O=C(O)/C=C/C(=O)O`, the CC50 in data set [1] came to 1800 nM. The Activity in data set [2] is on record as 86%.

Regarding `C/C1=C/CC[C@@]2(C)O[C@H]2[C@H]2OC(=O)[C@@H](CN(C)[C@@H]3[C@@H](O)[C@H](O)[C@@H](CO)O[C@H]3O)[C@@H]2CC1.O=C(O)/C=C/C(=O)O`, the Activity in data set [2] is reported as 0%.

Regarding `C/C1=C/CC[C@@]2(C)O[C@H]2[C@H]2OC(=O)[C@@H](C)[C@@H]2CC1`, the Activity in data set [2] stood at 0%.

For the compound `C/C1=C/CC[C@@]2(C)O[C@H]2[C@H]2OC(=O)[C@@H](CN(C3CCCCC3)C3CCCCC3)[C@@H]2CC1.O=C(O)/C=C/C(=O)O`, the Activity in data set [2] is listed as 12%. Same read-out and setting: for `C[C@@H]1C(=O)O[C@H]2[C@H]1CCC1(C)OC1CC[C@@]1(C)O[C@@H]21` (some centres not stated) the value was 0%. In the case of `C/C1=C/CC[C@@]2(C)O[C@H]2[C@H]2OC(=O)[C@@H](CN3CCCCC3)[C@@H]2CC1.O=C(O)/C=C/C(=O)O`, the CC50 in data set [1] is 2400 nM. In addition, the Activity in data set [2] worked out at 76%. As to `C/C1=C/CC[C@@]2(C)O[C@H]2[C@H]2OC(=O)[C@@H](CN3CCCCCCC3)[C@@H]2CC1.O=C(O)/C=C/C(=O)O`, in data set [2], the Activity worked out at 13%.

On to `C/C1=C/CC[C@@]2(C)O[C@H]2[C@H]2OC(=O)[C@@H](CN[C@@H]3[C@@H](O)[C@H](O)[C@@H](CO)O[C@H]3O)[C@@H]2CC1.O=C(O)/C=C/C(=O)O`, for which the Activity in data set [2] is recorded as 0%. In the case of `C/C1=C/CC[C@@]2(C)O[C@H]2[C@H]2OC(=O)[C@@H](CN3CCCCCC3)[C@@H]2CC1.O=C(O)/C=C/C(=O)O`, the Activity in data set [2] is 15%. As for `C/C1=C/CC[C@@]2(C)O[C@H]2[C@H]2OC(=O)[C@@H](CN3CC3)[C@@H]2CC1.O=C(O)/C=C/C(=O)O`, the Activity in data set [2] was determined as 22%. Regarding `C=C1C(=O)O[C@H]2[C@H]1CC/C(C=O)=C\CC[C@@]1(C)O[C@@H]21`, the Activity in data set [2] came to 0%.

In the case of `C/C1=C/CC[C@@]2(C)O[C@H]2[C@H]2OC(=O)[C@@H](CN3CCC(C)CC3)[C@@H]2CC1.O=C(O)/C=C/C(=O)O`, in data set [1], the CC50 was 1600 nM. In addition, the Activity in data set [2] amounted to 83%.

As to `C/C1=C/CC[C@@]2(C)O[C@H]2[C@H]2OC(=O)[C@@H](CN(C(C)C)C(C)C)[C@@H]2CC1.O=C(O)/C=C/C(=O)O`, the Activity in data set [2] is given as 20%. `CNC[C@@H]1C(=O)O[C@H]2[C@H]1CC/C(C)=C\CC[C@@]1(C)O[C@@H]21.O=C(O)/C=C/C(=O)O`: the CC50 in data set [1] was determined as 18000 nM. For the same compound, the Activity in data set [2] is listed as 4%. The like results for `C/C1=C/CC[C@@]2(C)O[C@H]2[C@H]2OC(=O)[C@@H](CN(C)C)[C@@H]2CC1.O=C(O)/C=C/C(=O)O` were, in that order, 1700 nM and 93%. For the compound `CCNC[C@@H]1C(=O)O[C@H]2[C@H]1CC/C(C)=C\CC[C@@]1(C)O[C@@H]21.O=C(O)/C=C/C(=O)O`, the CC50 in data set [1] stood at 31000 nM. Besides, in data set [2], the Activity is listed as 2%. In the case of `C/C1=C/CC[C@@]2(C)O[C@H]2[C@H]2OC(=O)[C@@H](CN(C)C3CCCCC3)[C@@H]2CC1.O=C(O)/C=C/C(=O)O`, the CC50 in data set [1] stood at 15000 nM. For the same compound, in data set [2], the Activity amounted to 0%. Turning to `CCN(CC)C[C@@H]1C(=O)O[C@H]2[C@H]1CC/C(C)=C\CC[C@@]1(C)O[C@@H]21.O=C(O)/C=C/C(=O)O`, the Activity in data set [2] is listed as 60%. Consider `C=CCN(CC=C)C[C@@H]1C(=O)O[C@H]2[C@H]1CC/C(C)=C\CC[C@@]1(C)O[C@@H]21.O=C(O)/C=C/C(=O)O`, for which, in data set [2], the Activity is listed as 0%. As for `C#CNC[C@@H]1C(=O)O[C@H]2[C@H]1CC/C(C)=C\CC[C@@]1(C)O[C@@H]21.O=C(O)/C=C/C(=O)O`, the Activity in data set [2] is reported as 7%. For the compound `CCCN(CCC)C[C@@H]1C(=O)O[C@H]2[C@H]1CC/C(C)=C\CC[C@@]1(C)O[C@@H]21.O=C(O)/C=C/C(=O)O`, the Activity in data set [2] is 0%. As to `C=C1C(=O)O[C@H]2[C@H]1CC/C(CO)=C\CC[C@@]1(C)O[C@@H]21`, the Activity in data set [2] worked out at 0%. With `C/C1=C/CC[C@@]2(C)O[C@H]2[C@H]2OC(=O)[C@@H](CN3CCCC3)[C@@H]2CC1.O=C(O)/C=C/C(=O)O`, the CC50 in data set [1] is 2700 nM. In addition, the Activity in data set [2] was found to be 82%.

Consider `C/C1=C/CC[C@@]2(C)O[C@H]2[C@H]2OC(=O)[C@@H](CNCCO)[C@@H]2CC1.O=C(O)/C=C/C(=O)O`, for which the Activity in data set [2] stood at 0%.

Turning to `CCCCN(C)C[C@@H]1C(=O)O[C@H]2[C@H]1CC/C(C)=C\CC[C@@]1(C)O[C@@H]21.O=C(O)/C=C/C(=O)O`, the CC50 in data set [1] came to 2800 nM. Further, the Activity in data set [2] turned out to be 68%. `C/C1=C/CC[C@@]2(C)O[C@H]2[C@H]2OC(=O)[C@@H](CNCCCO)[C@@H]2CC1.O=C(O)/C=C/C(=O)O`: in data set [2], the Activity is listed as 0%.

The record behind these values is ChEMBL document CHEMBL1152358, “Aminoparthenolides as novel anti-leukemic agents: Discovery of the NF-kappaB inhibitor, DMAPT (LC-1)” (Bioorg Med Chem Lett, 2009).
